The source of these data is ChEMBL document CHEMBL4431394, “Modifications of a Nanomolar Cyclic Peptide Antagonist for the EphA4 Receptor To Achieve High Plasma Stability” (ACS Med Chem Lett, 2016).

A word on the IC50: it is the concentration at which inhibition is half-maximal. For orientation: half-life means the time in which the quantity being followed falls by half.

Peptide text beside a SMILES is read from it.

Sequence of Ephrin type-A receptor 4 (P54764 whole entry, the tested form may be a part): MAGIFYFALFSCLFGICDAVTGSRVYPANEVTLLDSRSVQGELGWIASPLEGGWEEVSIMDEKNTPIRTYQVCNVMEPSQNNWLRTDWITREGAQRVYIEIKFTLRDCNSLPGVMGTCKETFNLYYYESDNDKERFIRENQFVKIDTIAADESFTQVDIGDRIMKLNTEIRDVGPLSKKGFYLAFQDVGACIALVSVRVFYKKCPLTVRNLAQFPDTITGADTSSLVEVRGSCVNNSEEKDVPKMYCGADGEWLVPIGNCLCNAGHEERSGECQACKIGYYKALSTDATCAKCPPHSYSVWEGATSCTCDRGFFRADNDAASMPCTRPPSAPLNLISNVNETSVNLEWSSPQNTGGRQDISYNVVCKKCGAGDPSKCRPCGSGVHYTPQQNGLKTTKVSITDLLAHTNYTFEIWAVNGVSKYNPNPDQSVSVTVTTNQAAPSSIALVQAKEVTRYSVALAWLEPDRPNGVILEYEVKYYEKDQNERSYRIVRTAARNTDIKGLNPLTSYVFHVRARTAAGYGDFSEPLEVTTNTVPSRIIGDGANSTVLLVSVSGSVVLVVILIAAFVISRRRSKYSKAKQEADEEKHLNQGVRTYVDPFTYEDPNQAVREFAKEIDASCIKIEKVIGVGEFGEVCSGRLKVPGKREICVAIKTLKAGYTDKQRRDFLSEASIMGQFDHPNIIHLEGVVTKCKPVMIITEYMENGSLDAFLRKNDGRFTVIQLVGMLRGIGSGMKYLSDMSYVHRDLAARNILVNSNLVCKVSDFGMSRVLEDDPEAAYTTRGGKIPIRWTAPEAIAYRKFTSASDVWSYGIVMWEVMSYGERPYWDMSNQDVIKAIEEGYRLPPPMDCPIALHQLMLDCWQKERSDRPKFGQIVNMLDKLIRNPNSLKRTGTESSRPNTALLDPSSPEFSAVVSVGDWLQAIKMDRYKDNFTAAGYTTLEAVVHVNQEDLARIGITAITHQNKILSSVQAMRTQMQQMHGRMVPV

The first series concerns the target Ephrin type-A receptor 4 (Homo sapiens, UniProt P54764). The series can be described thus: Antagonist activity against human EphA4 receptor assessed as inhibition of binding of alkaline phosphatase-fused ephrin-A5 to immobilized EphA4 Fc by ELISA.
Conditions: not given
In the case of `CC(C)[C@@H]1NC(=O)[C@@H](NC(=O)[C@H](Cc2ccc(O)cc2)NC(=O)[C@@H]2CCCN2C(=O)CCN)CSSC[C@@H](C(N)=O)NC(=O)[C@H](Cc2c[nH]c3ccccc23)NC(=O)[C@H](CCC(=O)O)NC(=O)[C@H](CCC(=O)O)NC(=O)CCNC(=O)[C@H](CCCNC(=N)N)NC(=O)[C@H](Cc2ccc(O)cc2)NC1=O` (HELM PEPTIDE1{[bAla].P.Y.C.V.Y.R.[bAla].E.E.W.C.[am]}$PEPTIDE1,PEPTIDE1,4:R3-12:R3$$$V2.0), the IC50 was more than 10 µM.

Test system in the next series: not listed separately
Put plainly: Half life in mouse plasma assessed as remaining peptide antagonistic activity for inhibition of binding of alkaline phosphatase-fused ephrin-A5 to immobilized EphA4 Fc incubated for 3 days by ELISA. It is filed as cell-free.
Conditions: not given
The method, boiled down:
(§1)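 Peptide was incubated in mouse plasma or rat CSF for various periods. The residual ability to inhibit ephrin-A5–EphA4 interaction was then measured by ELISA, and the half-life of active peptide was derived from the loss of activity over time.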
In the case of `CC(C)[C@@H]1NC(=O)[C@@H](NC(=O)[C@H](Cc2ccc(O)cc2)NC(=O)CCCCN)CSSC[C@@H](C(N)=O)NC(=O)[C@H](CO)NC(=O)[C@H](Cc2c[nH]c3ccccc23)NC(=O)[C@H](CO)NC(=O)CCNC(=O)[C@H](CCCNC(=N)N)NC(=O)[C@H](Cc2ccc(O)cc2)NC1=O`, the half-life was more than 72 h.
Regarding `CC(C)[C@@H]1NC(=O)[C@@H](NC(=O)[C@H](Cc2ccc(O)cc2)NC(=O)CCCCCN)CSSC[C@@H](C(N)=O)NC(=O)[C@H](CO)NC(=O)[C@H](Cc2c[nH]c3ccccc23)NC(=O)[C@H](CO)NC(=O)CCNC(=O)[C@H](CCCNC(=N)N)NC(=O)[C@H](Cc2ccc(O)cc2)NC1=O`, the half-life is more than 72 h.
`CC(C)[C@@H]1NC(=O)[C@@H](NC(=O)[C@H](Cc2ccc(O)cc2)NC(=O)[C@@H]2CCCN2C(=O)[C@H](C)N)CSSC[C@@H](C(N)=O)NC(=O)[C@H](CO)NC(=O)[C@H](Cc2c[nH]c3ccccc23)NC(=O)[C@H](CO)NC(=O)CCNC(=O)[C@H](CCCNC(=N)N)NC(=O)[C@H](Cc2ccc(O)cc2)NC1=O`: the half-life was less than 3 h.
On the same count and under the same terms, next, `CC(C)[C@@H]1NC(=O)[C@@H](NC(=O)[C@H](Cc2ccc(O)cc2)NC(=O)CCN)CSSC[C@@H](C(N)=O)NC(=O)[C@H](CO)NC(=O)[C@H](Cc2c[nH]c3ccccc23)NC(=O)[C@H](CO)NC(=O)CCNC(=O)[C@H](CCCNC(=N)N)NC(=O)[C@H](Cc2ccc(O)cc2)NC1=O`: 30 h.
For the molecule `CC(=O)N1CCC[C@H]1C(=O)N[C@@H](Cc1ccc(O)cc1)C(=O)N[C@H]1CSSC[C@@H](C(N)=O)NC(=O)[C@H](CO)NC(=O)[C@H](Cc2c[nH]c3ccccc23)NC(=O)[C@H](CO)NC(=O)CCNC(=O)[C@H](CCCNC(=N)N)NC(=O)[C@H](Cc2ccc(O)cc2)NC(=O)[C@H](C(C)C)NC1=O`, the half-life is more than 72 h.
For `CC(C)[C@@H]1NC(=O)[C@@H](NC(=O)[C@H](Cc2ccc(O)cc2)NC(=O)[C@@H]2CCCN2)CSSC[C@@H](C(N)=O)NC(=O)[C@H](CO)NC(=O)[C@H](Cc2c[nH]c3ccccc23)NC(=O)[C@H](CO)NC(=O)CCNC(=O)[C@H](CCCNC(=N)N)NC(=O)[C@H](Cc2ccc(O)cc2)NC1=O`, the half-life is 15 h.
Same read-out and setting: next, `CC(C)[C@@H]1NC(=O)[C@@H](NC(=O)[C@H](Cc2ccc(O)cc2)NC(=O)[C@@H]2CCCN2C(=O)[C@@H](C)N)CSSC[C@@H](C(N)=O)NC(=O)[C@H](CO)NC(=O)[C@H](Cc2c[nH]c3ccccc23)NC(=O)[C@H](CO)NC(=O)CCNC(=O)[C@H](CCCNC(=N)N)NC(=O)[C@H](Cc2ccc(O)cc2)NC1=O`: more than 72 h.
Regarding `CC(C)[C@@H]1NC(=O)[C@@H](NC(=O)[C@H](Cc2ccc(O)cc2)NC(=O)CCCN)CSSC[C@@H](C(N)=O)NC(=O)[C@H](CO)NC(=O)[C@H](Cc2c[nH]c3ccccc23)NC(=O)[C@H](CO)NC(=O)CCNC(=O)[C@H](CCCNC(=N)N)NC(=O)[C@H](Cc2ccc(O)cc2)NC1=O`, the half-life was more than 72 h.
Still for that read-out and setting: next, `CC(C)[C@@H]1NC(=O)[C@@H](NC(=O)[C@H](Cc2ccc(O)cc2)NC(=O)CN)CSSC[C@@H](C(N)=O)NC(=O)[C@H](CO)NC(=O)[C@H](Cc2c[nH]c3ccccc23)NC(=O)[C@H](CO)NC(=O)CCNC(=O)[C@H](CCCNC(=N)N)NC(=O)[C@H](Cc2ccc(O)cc2)NC1=O`: 6 h; `CC(C)[C@@H]1NC(=O)[C@@H](NC(=O)[C@H](Cc2ccc(O)cc2)NC(=O)[C@@H]2CCCN2C(=O)CCN)CSSC[C@@H](C(N)=O)NC(=O)[C@H](CCC(=O)O)NC(=O)[C@H](Cc2c[nH]c3ccccc23)NC(=O)[C@H](CCC(=O)O)NC(=O)CCNC(=O)[C@H](CCCNC(=N)N)NC(=O)[C@H](Cc2ccc(O)cc2)NC1=O`: more than 72 h.
The same measure, in the same setting: next, `CNCC(=O)N[C@@H](Cc1ccc(O)cc1)C(=O)N[C@H]1CSSC[C@@H](C(N)=O)NC(=O)[C@H](CO)NC(=O)[C@H](Cc2c[nH]c3ccccc23)NC(=O)[C@H](CO)NC(=O)CCNC(=O)[C@H](CCCNC(=N)N)NC(=O)[C@H](Cc2ccc(O)cc2)NC(=O)[C@H](C(C)C)NC1=O`: more than 72 h; `CC(=O)N[C@@H](C)C(=O)N1CCC[C@H]1C(=O)N[C@@H](Cc1ccc(O)cc1)C(=O)N[C@H]1CSSC[C@@H](C(N)=O)NC(=O)[C@H](CO)NC(=O)[C@H](Cc2c[nH]c3ccccc23)NC(=O)[C@H](CO)NC(=O)CCNC(=O)[C@H](CCCNC(=N)N)NC(=O)[C@H](Cc2ccc(O)cc2)NC(=O)[C@H](C(C)C)NC1=O`: 72 h.

Test system in the next series: not listed separately
Put plainly: Stability in Sprague-Dawley rat CSF assessed as remaining peptide antagonistic activity for inhibition of binding of alkaline phosphatase-fused ephrin-A5 to immobilized EphA4 Fc incubated for 3 days by ELISA. To be noted: in vitro, 72 h. It is filed as tissue-based, Cerebrospinal fluid. The method in brief:
as §1
(In general: An ELISA detects its analyte on a solid surface through an enzyme-linked reagent.)
For the molecule `CC(C)[C@@H]1NC(=O)[C@@H](NC(=O)[C@H](Cc2ccc(O)cc2)NC(=O)[C@@H]2CCCN2C(=O)[C@@H](C)N)CSSC[C@@H](C(N)=O)NC(=O)[C@H](CO)NC(=O)[C@H](Cc2c[nH]c3ccccc23)NC(=O)[C@H](CO)NC(=O)CCNC(=O)[C@H](CCCNC(=N)N)NC(=O)[C@H](Cc2ccc(O)cc2)NC1=O`, the Stability result was “Stable”.

In another series the test system is HT-22. Put plainly: Cytotoxicity against mouse HT22 cells at 15 to 30 uM after 24 hrs by MTT assay. In kind it is cell-based. Particulars: ht-22, 24 h. The method in brief:
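HT22 neuronal cells were grown 24 h with 15 or 30 μM peptide, alongside controls receiving the matching DMSO concentration. Cell number was quantified by MTT, with averages ± SE from 5 measurements.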
A general note: Formazan colour is commonly taken as a measure of viable cells.
As to `CC(C)[C@@H]1NC(=O)[C@@H](NC(=O)[C@H](Cc2ccc(O)cc2)NC(=O)[C@@H]2CCCN2C(=O)CCN)CSSC[C@@H](C(N)=O)NC(=O)[C@H](CCC(=O)O)NC(=O)[C@H](Cc2c[nH]c3ccccc23)NC(=O)[C@H](CCC(=O)O)NC(=O)CCNC(=O)[C@H](CCCNC(=N)N)NC(=O)[C@H](Cc2ccc(O)cc2)NC1=O`, the Activity entry is “Non-Toxic”.
